# Assay results of several laboratories.
# Each line is one published result; the experiments were not run side by side.
Structure (SMILES),tested on,effect on,technique,strain,time,setting,IC50
CC(C)C[C@@H]1NC(=O)CNC(=O)[C@H](CC(N)=O)NC(=O)[C@H](CCCNC(=N)N)NC(=O)[C@H]([C@@H](C)O)NC(=O)[C@@H]2CSSC[C@@H]3NC(=O)[C@H]([C@@H](C)O)NC(=O)CNC(=O)CNC(=O)[C@H](C(C)C)NC(=O)[C@@H]4CSSC[C@H](NC(=O)[C@H]([C@@H](C)O)NC(=O)[C@H](CSSC[C@H](NC(=O)[C@H](C(C)C)NC(=O)[C@@H]5CCCN5C1=O)C(=O)NCC(=O)N[C@@H](CCCCN)C(=O)N[C@@H]([C@@H](C)O)C(=O)N4)NC(=O)CNC(=O)[C@@H]1CCCN1C(=O)[C@H]([C@@H](C)O)NC(=O)[C@H](CC(N)=O)NC3=O)C(=O)N[C@@H](CO)C(=O)N[C@@H](Cc1c[nH]c3ccccc13)C(=O)N1CCC[C@H]1C(=O)N[C@@H](C(C)C)C(=O)N2,Sf9,cell growth or viability,MTT,,24 h,,> 32000 nM
N.N.[Cl][Pt][Cl],NCI-H460,cell growth or viability,MTT,,,,7550 nM
Cn1cc2c3c1C(=O)C(NCCc1ccc(O)cc1)=CC3=[N+](C)CC2,Plasmodium falciparum,parasite growth,SYBR Green,3D7,,blood stage,43.7 nM
CCCCCCCCNC[C@H](O)c1cc(Cl)cc2c1-c1ccc(Cl)cc1C2,Plasmodium falciparum,parasite growth,SYBR Green,W2,48 h,"drug-resistant strain, blood stage",5.1 nM
CC(C)C[C@@H]1NC(=O)[C@H](CCCCN)NC(=O)[C@H](CC(N)=O)NC(=O)[C@H](CCCNC(=N)N)NC(=O)[C@H]([C@@H](C)O)NC(=O)[C@@H]2CSSC[C@@H]3NC(=O)[C@H]([C@@H](C)O)NC(=O)CNC(=O)CNC(=O)[C@H](C(C)C)NC(=O)[C@@H]4CSSC[C@H](NC(=O)[C@H]([C@@H](C)O)NC(=O)[C@H](CSSC[C@H](NC(=O)[C@H](C(C)C)NC(=O)[C@@H]5CCCN5C1=O)C(=O)NCC(=O)N[C@@H](CCC(=O)O)C(=O)N[C@@H]([C@@H](C)O)C(=O)N4)NC(=O)CNC(=O)[C@@H]1CCCN1C(=O)[C@H]([C@@H](C)O)NC(=O)[C@H](CC(N)=O)NC3=O)C(=O)N[C@@H](CO)C(=O)N[C@@H](Cc1c[nH]c3ccccc13)C(=O)N1CCC[C@H]1C(=O)N[C@@H](C(C)C)C(=O)N2,Sf9,cell growth or viability,MTT,,24 h,,3000 nM
Cn1cc2c3c1C(=O)C(N)=CC3=[N+](C)CC2,Plasmodium falciparum,parasite growth,SYBR Green,DD2,,blood stage,1350 nM
CCCCCNCC(O)c1cc(Cl)cc2c1-c1ccc(Cl)cc1C2 (racemic),Plasmodium falciparum,parasite growth,SYBR Green,W2,48 h,"drug-resistant strain, blood stage",8.7 nM
C[N+]1=C2C=C(NCCc3ccc(O)cc3)C(=O)c3[nH]cc(c32)CC1,Plasmodium falciparum,parasite growth,SYBR Green,3D7,,blood stage,18.8 nM
CC(C)C[C@@H]1NC(=O)CNC(=O)[C@H](CC(N)=O)NC(=O)[C@H](CCCNC(=N)N)NC(=O)[C@H]([C@@H](C)O)NC(=O)[C@@H]2CSSC[C@@H]3NC(=O)[C@H]([C@@H](C)O)NC(=O)CNC(=O)CNC(=O)[C@H](C(C)C)NC(=O)[C@@H]4CSSC[C@H](NC(=O)[C@H](CCCCN)NC(=O)[C@H](CSSC[C@H](NC(=O)[C@H](C(C)C)NC(=O)[C@@H]5CCCN5C1=O)C(=O)NCC(=O)N[C@@H](CCC(=O)O)C(=O)N[C@@H]([C@@H](C)O)C(=O)N4)NC(=O)CNC(=O)[C@@H]1CCCN1C(=O)[C@H]([C@@H](C)O)NC(=O)[C@H](CC(N)=O)NC3=O)C(=O)N[C@@H](CO)C(=O)N[C@@H](Cc1c[nH]c3ccccc13)C(=O)N1CCC[C@H]1C(=O)N[C@@H](C(C)C)C(=O)N2,Sf9,cell growth or viability,MTT,,24 h,,2600 nM
CCCCCCCNC[C@H](O)c1cc(Cl)cc2c1-c1ccc(Cl)cc1C2,Plasmodium falciparum,parasite growth,SYBR Green,W2,48 h,"drug-resistant strain, blood stage",4.4 nM
